Test results taken from ChEMBL document CHEMBL1139160 (Bioorg Med Chem Lett, 2007).

Target: Dipeptidyl peptidase 4 (Rattus norvegicus, UniProt P14740)
Assay: Inhibition of DPP4 in rat plasma by fluorescence assay
Assay type: cell-free
Settings: not given

Dipeptidyl peptidase 4, sequence (P14740 whole entry): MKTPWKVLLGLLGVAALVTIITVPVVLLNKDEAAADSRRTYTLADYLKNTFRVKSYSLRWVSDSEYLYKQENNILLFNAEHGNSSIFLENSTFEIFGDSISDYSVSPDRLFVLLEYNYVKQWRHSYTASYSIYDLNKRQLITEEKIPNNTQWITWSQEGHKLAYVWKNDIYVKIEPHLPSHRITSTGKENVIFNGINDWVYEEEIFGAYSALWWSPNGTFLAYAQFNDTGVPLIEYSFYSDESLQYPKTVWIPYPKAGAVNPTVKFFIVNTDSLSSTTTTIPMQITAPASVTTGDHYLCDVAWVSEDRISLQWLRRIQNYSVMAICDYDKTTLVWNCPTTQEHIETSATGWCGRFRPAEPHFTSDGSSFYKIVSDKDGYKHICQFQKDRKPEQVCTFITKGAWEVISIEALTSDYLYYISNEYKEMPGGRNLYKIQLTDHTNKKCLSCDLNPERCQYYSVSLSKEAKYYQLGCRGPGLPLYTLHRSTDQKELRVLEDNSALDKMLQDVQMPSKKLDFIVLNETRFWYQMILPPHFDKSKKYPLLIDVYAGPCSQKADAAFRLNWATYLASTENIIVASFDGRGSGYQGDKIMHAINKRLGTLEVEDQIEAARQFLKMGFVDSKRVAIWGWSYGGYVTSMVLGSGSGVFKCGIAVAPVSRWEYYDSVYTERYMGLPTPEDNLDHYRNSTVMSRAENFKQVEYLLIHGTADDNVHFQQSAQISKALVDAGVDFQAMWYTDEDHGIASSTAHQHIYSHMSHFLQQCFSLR

Row | Compound | IC50 [nM]
1 | N#Cc1ccc(N2CCN([C@@H]3CN[C@H](C(=O)N4CCSC4)C3)CC2)nc1 | 1.9
2 | N#Cc1ccnc(N2CCN([C@@H]3CN[C@H](C(=O)N4CCSC4)C3)CC2)c1 | 1.4
3 | O=C([C@@H]1C[C@H](N2CCN(c3cccc(Cl)c3)CC2)CN1)N1CCSC1 | 7.2
4 | COc1ccc(N2CCN([C@@H]3CN[C@H](C(=O)N4CCSC4)C3)CC2)cc1 | 16.9
5 | O=C([C@@H]1C[C@H](N2CCN(c3ccc(C(F)(F)F)cc3)CC2)CN1)N1CCSC1 | 7.2
6 | O=C([C@@H]1C[C@H](N2CCN(c3ccc(F)cc3)CC2)CN1)N1CCSC1 | 17.5
7 | O=C([C@@H]1C[C@H](N2CCCCC2)CN1)N1CCSC1 | 74.4
8 | N#Cc1ccc(N2CCN([C@@H]3CN[C@H](C(=O)N4CCSC4)C3)CC2)cc1 | 4.7
9 | O=C([C@@H]1C[C@H](N2CCN(c3ccc(Cl)cc3)CC2)CN1)N1CCSC1 | 10.3
10 | O=C([C@@H]1C[C@H](N2CCN(c3ccccc3)CC2)CN1)N1CCSC1 | 17.6
11 | O=C([C@@H]1C[C@H](N2CCN(c3ccc(Br)cc3)CC2)CN1)N1CCSC1 | 9

Test system: Rattus norvegicus
Assay: Inhibition of DPP4 in Wistar rat plasma at 10 umol/kg, po
Assay type: functional
Settings: not given
How it was run: (§1)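 Male/female not stated; Wistar rats given single oral dose of 10 µmol/kg in 0.5% hydroxypropylmethyl-cellulose. Jugular vein blood (0.1 mL) taken pre-dose and 0.5, 1, 2, 3, 5, 7, 9 h; plasma diluted 10-fold in PBS with 0.003% Brij-35, DPP-IV activity read by Gly-Pro-MCA fluorescence (ex 360/em 465 nm); % change of baseline, means ± SEM, n = 3.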

Row | Compound | inhibition in vivo at 10 µmol/kg [%]
12 | N#Cc1ccc(N[C@@H]2CN[C@H](C(=O)N3CCSC3)C2)nc1 | 70

Test system: Rattus norvegicus
Assay: Inhibition of DPP4 in Wistar rat plasma at 10 umol/kg, po within 30 mins
Assay type: functional
Settings: 0.5 h
How it was run: as §1

Row | Compound | inhibition in vivo at 10 µmol/kg [%]
13 | N#Cc1ccc(N2CCN([C@@H]3CN[C@H](C(=O)N4CCSC4)C3)CC2)cc1C#N | 95
14 | O=C([C@@H]1C[C@H](N2CCN(c3ccc([N+](=O)[O-])cn3)CC2)CN1)N1CCSC1 | 95

Test system: Rattus norvegicus
Assay: Inhibition of DPP4 in Wistar rat plasma at 10 umol/kg, po after 9 hrs
Assay type: functional
Settings: read-out: Inhibition
How it was run: as §1

Row | Compound | inhibition in vivo at 10 µmol/kg [%]
15 | N#Cc1ccc(N2CCN([C@@H]3CN[C@H](C(=O)N4CCSC4)C3)CC2)cc1C#N | > 60
16 | O=C([C@@H]1C[C@H](N2CCN(c3ccc([N+](=O)[O-])cn3)CC2)CN1)N1CCSC1 | > 60
